Compounds with a hit are over-represented: about 4.1% of the library has one in this group of screens.
NF-kB expr up: compounds increasing NF-kB expression in human neuronal cells; NF-kB reporter expression; hits give high values; fold change at 12.5 µM; 1.6% of 190,000 active; in the data active = fold change above about 3.3
APP 5'UTR act: APP 5'UTR luciferase reporter activation | SH-SY5Y APP 5'UTR luciferase reporter, luminescence; zero percent = DMSO vehicle wells | activation, % at 2 µM | 1% of 190,000 active;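 active = activation above a set limit, based on mean plus 3 SD of controls, cut at about 140% in these data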
STAT1 activator: increases IFN-gamma driven STAT1 reporter signal; NIH 3T3 STAT1-luciferase reporter, luminescence; 100% = IFN-gamma alone, no compound; activation (% of control), % at 5.5 µM; 2.6% of 200,000 active; AID 932;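 active = activation above the screen-wide mean activation plus 3 SD, cut at about 130% in these data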;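 also: raw ratio to IFN-gamma control signal so 100% means no change and 0% no light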
FLuc inhib CS: counter-screen for luciferase assay inhibitors: firefly luciferase inhibition. 1.5% of 200,000 active. P08659. ATPLite firefly luciferase biochemical luminescence, 10 min. inhibition, % at 10 µM;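 active = inhibition above about 50% when tested at 10 µM, limit read from the data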
Target sequence (P08659 whole entry, looked up): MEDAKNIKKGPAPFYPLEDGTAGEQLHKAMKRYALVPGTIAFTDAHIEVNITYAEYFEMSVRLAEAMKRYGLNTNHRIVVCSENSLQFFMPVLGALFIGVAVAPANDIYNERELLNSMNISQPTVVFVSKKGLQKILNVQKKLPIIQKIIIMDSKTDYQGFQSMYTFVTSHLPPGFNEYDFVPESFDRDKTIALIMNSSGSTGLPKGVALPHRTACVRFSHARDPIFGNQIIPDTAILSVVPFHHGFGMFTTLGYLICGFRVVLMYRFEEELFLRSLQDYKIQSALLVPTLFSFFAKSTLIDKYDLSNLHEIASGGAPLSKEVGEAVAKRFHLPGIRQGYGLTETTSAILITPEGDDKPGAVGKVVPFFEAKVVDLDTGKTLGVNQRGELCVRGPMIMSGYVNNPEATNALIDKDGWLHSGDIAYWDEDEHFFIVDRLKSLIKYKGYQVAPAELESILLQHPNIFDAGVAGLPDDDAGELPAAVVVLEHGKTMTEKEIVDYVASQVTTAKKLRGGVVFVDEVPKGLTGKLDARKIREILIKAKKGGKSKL
FLuc act counter: firefly luciferase counter-screen for stimulation assays. P08659. ATPlite luciferase biochemical, luminescence, 10 min; 0 = ATP-free wells, 1 = DMSO control. activation factor at 10 µM. 200,000 tested, under 10 active;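 active = luciferase activation factor, scaled between plate controls, of at least 2 with compound at 10 µM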
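System: Luciferase/luciferin detection reagent, cell-free biochemical luciferase assay | Medium: PBS buffer for ATP | Dosing: Test compounds dosed from 2 mM stocks in 100% DMSO | Timing: 10 min at ambient temperature | Signal: Luminescence measurement of luciferase light output | Evaluation: Luciferase activation, seen as luminescence increase over controls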
STAT1 act conf: STAT1 activation, confirmation assay; shares compounds with STAT1 activator; 97% of 1,200 active; NIH 3T3 STAT1-luciferase reporter, IFN-gamma potentiation, luminescence; 100% = IFN-gamma EC80 alone, no compound; AID 1262; activation (% of control), % at 5.7 µM;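 active = activation above a set limit carried over from the earlier primary STAT1 screen, cut at about 140% in these data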;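 also: simple ratio to median IFN-gamma plus DMSO wells so 0% means no light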
NFkB act STAT1ct: counter-screen for STAT1 activators: NF-kappaB activation. shares compounds with STAT1 activator. HEK293T NF-kB luciferase reporter, TNF-alpha stimulated, luminescence; 100% = TNF-alpha with vehicle only. activation (% of control), % at 5.7 µM. 43% of 1,200 active;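 active = activation above the mean of solvent-only control wells plus 3 SD, set per campaign, cut at about 130% in these data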;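 also: TNF-alpha given at a submaximal dose yielding about 80% of full reporter signal; values are well signal over median control so 100% means no change and 0% no light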
STAT3 act 2: activates human STAT3, counter-screen to STAT1 activators; shares compounds with STAT1 activator; U3A cells STAT3-luciferase reporter, IL-6, luminescence; cells lack STAT1; 100 = IL-6 alone, no compound effect; activation (% of control), % at 5.7 µM; 46% of 1,200 active; AID 1316;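 active = activation above the solvent-only control well mean plus 3 SD, set per plate batch, cut at about 110% in these data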;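 also: 0% = no luminescence and 100% = median IL-6 plus DMSO wells; higher means more STAT3 reporter activation so hits are non-selective activators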
* hit, by the source's call; . = no result given.

SMILES	NF-kB expr up	APP 5'UTR act	STAT1 activator	FLuc inhib CS	FLuc act counter	STAT1 act conf	NFkB act STAT1ct	STAT3 act 2
NNc1nc2c(F)cc(F)cc2s1	1.3	167*	156*	-6	1.1	128	121	116*
Oc1sc(C=Nc2ccccc2)c2ccccc12	8.1*	153*	166*	10	0.9	209*	141*	108
Cc1nc(N)sc1-c1csc(Nc2ccccn2)n1	1	72	169*	4	1	183*	131	129*
COc1coc(/C=C/C(=O)O)cc1=O	1	7	104	-1	1	.	.	.
COc1ccc(CCCC(=O)Nc2ccc(F)cc2)cc1	1.3	-5	105	-4	1	.	.	.
Cc1cccc(C(=O)n2c(=S)nc3ccccn32)c1	4.4*	122	192*	91*	0.1	430*	185*	127*
CC(/C=N/NC(=O)c1c(Br)cnn1C)=C\c1ccccc1	1.6	-1	120	16	0.8	.	.	.
Cc1cc(C(=O)COC(=O)c2cc(Cl)ccc2N)c(C)n1Cc1ccco1	2	171*	156*	34	0.7	185*	128	115*
OC1CCN(c2c3c(nc4cc(-c5cccc(F)c5)nn24)CCCC3)CC1	0.68	-5	118	2	1	.	.	.
CCCCn1c(N)c(N(CC)C(=O)c2cccc(OC)c2)c(=O)[nH]c1=O	1.2	-6	98	-5	1.1	.	.	.
COc1cc(NC(=O)c2c(F)c(F)c(F)c(F)c2F)c(OC)cc1Cl	1.4	-9	110	-7	1.1	.	.	.
CNC(=O)c1c(NC(=O)c2nc3ccccc3s2)sc2c1CCC2	0.52	79	169*	1	1	189*	136*	133*
CCOC(=O)CC(=O)Nc1nnc(C(C)C)s1	1.2	-4	152*	-6	1.1	112	103	102
Oc1ccc(/C(Cc2ccc3ccccc3n2)=N\Nc2ccccc2)c(O)c1	1.1	27	109	13	0.9	.	.	.
COc1cccc(/C=N/n2cnc3ccccc32)c1OC	4.1*	152*	162*	6	0.9	205*	131	107
Cc1cc(C)c2[nH]c(=O)c(C(c3nnnn3C3CCCC3)N3CCOCC3)cc2c1 (stereo not drawn)	.	.	.	3	1	.	.	.
Cc1ccc(Cl)cc1N1CCN(c2cccc[n+]2C)CC1	1.3	-4	95	-5	1.1	.	.	.
O=C(c1ccc(=O)[nH]c1)N(Cc1cccs1)C1(C(=O)NC2CCCC2)CCCCC1	0.93	-10	92	-4	1	.	.	.
c1ccc2c(-c3c[nH]c4ccccc34)c3ccccc3nc2c1	1.2	18	97	-7	1.1	.	.	.
CCOC(=O)CCc1c(C)c2ccc(OCC(=O)OC(C)C)cc2oc1=O	0.92	4	98	-5	1.1	.	.	.
COc1ccc2[nH]c3c(c2c1)CCn1c-3nc2ccccc2c1=O	5.5*	184*	153*	42	0.6	298*	116	93
O=C(N/N=C/c1cn(-c2ccccc2)nc1-c1cc2ccccc2o1)c1c[nH]c2ccccc12	.	187*	187*	34	0.7	199*	135*	105
CCOCCCNc1nc2ccccc2[nH]1	1	2	100	-1	1	.	.	.
C=CCNc1ncnc2c1cnn2-c1ccc(Cl)cc1	5.4*	239*	177*	39	0.6	266*	133	108
COc1ccc(-n2nnnc2SCC(=O)NCCc2ccccc2)cc1OC	0.97	6	97	-5	1.1	.	.	.
SMILES	NF-kB expr up	APP 5'UTR act	STAT1 activator	FLuc inhib CS	FLuc act counter	STAT1 act conf	NFkB act STAT1ct	STAT3 act 2
CCN(Cc1ccncc1)Cc1c(O)ccc2cc(Br)ccc12	0.99	18	101	-5	1	.	.	.
Cc1ccc(NC(=O)Cn2cccc2)c(Br)c1	1.7	-2	108	0	1	.	.	.
Cc1ccc(S(=O)(=O)NCCCCCC(=O)Nc2cccc(C)c2)cc1	0.98	18	100	-6	1.1	.	.	.
O=C(Nc1nc2ccccc2s1)c1ccc(Cl)s1	4.8*	156*	156*	32	0.7	231*	141*	109
Cc1ccc(NC(=O)c2ccccn2)c(Br)c1	6.9*	153*	152*	49	0.5	200*	126	110
COc1ccc(N=Cc2c(O)[nH]c3ccccc23)cc1	4.9*	181*	216*	52*	0.5	269*	135*	111*
CC(C)CCNC(=O)NC(=O)CSc1nnc(-c2ccccc2Br)o1	1.2	16	100	-7	1.1	.	.	.
CC(C)(C)NC(=O)NC(=O)COc1ccc(Br)cc1Br	5.1*	151*	196*	23	0.8	243*	130	114*
O=C(OCC(=O)N1CCOCC1)c1ccccc1Cc1ccccc1	5.5*	116	158*	8	0.9	198*	140*	137*
O=C(O)CSc1nc2ccccc2o1	1.1	-10	104	-5	1.1	.	.	.
COC(=O)c1cn(C(=O)/C=C/c2ccc(OC)c(OC)c2)c2ccccc12	0.95	-17	102	-7	1.1	.	.	.
COc1cccc(/C=N/NC(=O)C(=O)Nc2ccccc2OC(F)(F)C(F)F)c1O	1.2	-33	111	-5	1	.	.	.
C/C(=N\Nc1nc2ccccc2s1)c1cccs1	4.2*	177*	164*	61*	0.4	249*	121	160*
COc1ccc(-n2ncc3c(NCC(C)C)ncnc32)cc1	7*	195*	166*	71*	0.3	260*	118	98
C=CCN1C=CC(=C/C=C(/C#N)C(=O)OCC)C=C1	4.6*	143*	175*	82*	0.2	210*	133*	117*
CC(C)(C)OC(=O)N[C@@H](CC(=O)OCc1ccccc1)C(=O)O	.	-13	102	-10	1.1	.	.	.
COc1cc(/C=N/NC(=O)CC23CC4CC(CC(C4)C2)C3)cc(Br)c1OCC(=O)N(C)C	0.43	-8	104	-6	1.1	.	.	.
Cc1ccc(-c2cnc(-c3ccncc3)o2)cc1	2.4	67	153*	48	0.5	154*	120	94

Bioassay records: PubChem, several laboratories
